The target in data set [1] is T1, Orco T465A (Apocrypta bakeri, UniProt B0FAQ4, T465A).
T1 sequence (B0FAQ4 1-474 T465A): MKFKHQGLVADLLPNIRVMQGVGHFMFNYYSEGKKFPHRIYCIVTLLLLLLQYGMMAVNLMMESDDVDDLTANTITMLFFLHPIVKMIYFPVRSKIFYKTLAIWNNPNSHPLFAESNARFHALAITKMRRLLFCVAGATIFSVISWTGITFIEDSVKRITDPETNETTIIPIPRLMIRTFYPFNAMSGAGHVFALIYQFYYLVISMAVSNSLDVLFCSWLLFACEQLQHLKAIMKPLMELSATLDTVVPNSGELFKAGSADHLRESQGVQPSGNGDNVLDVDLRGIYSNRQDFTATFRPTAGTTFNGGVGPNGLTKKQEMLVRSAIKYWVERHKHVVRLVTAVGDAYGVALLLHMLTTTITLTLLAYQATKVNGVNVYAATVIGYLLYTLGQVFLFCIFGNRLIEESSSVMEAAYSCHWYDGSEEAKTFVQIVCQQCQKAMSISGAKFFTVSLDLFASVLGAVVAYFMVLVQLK
As to the kind of experiment: Cell-based GCaMP assay, mutant Orco homomer. The arrangement: species or system A. bakeri. The settings on record: mutation of Thr465 to alanine. In short, it runs like this: (§1)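 Orco alone (A. bakeri wild-type or point mutant, or An. gambiae) was transfected with GCaMP6s into HEK293 cells by lipofectamine. After 4 h plus 24 h, cells were read in HEPES-buffered HBSS pH 7.4 with 5 mM CaCl2. VUAA1 was added after 34 s at seven concentrations plus zero, four wells each. GCaMP fluorescence (480/527 nm, 37 °C) was followed for 2 min. A Hill equation fitted to ΔF/Fo gave EC50 and n over N independent replicates.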

For data set [2], the target named is T2, Orco (Apocrypta bakeri, UniProt B0FAQ4).
T2 sequence (B0FAQ4 2-474): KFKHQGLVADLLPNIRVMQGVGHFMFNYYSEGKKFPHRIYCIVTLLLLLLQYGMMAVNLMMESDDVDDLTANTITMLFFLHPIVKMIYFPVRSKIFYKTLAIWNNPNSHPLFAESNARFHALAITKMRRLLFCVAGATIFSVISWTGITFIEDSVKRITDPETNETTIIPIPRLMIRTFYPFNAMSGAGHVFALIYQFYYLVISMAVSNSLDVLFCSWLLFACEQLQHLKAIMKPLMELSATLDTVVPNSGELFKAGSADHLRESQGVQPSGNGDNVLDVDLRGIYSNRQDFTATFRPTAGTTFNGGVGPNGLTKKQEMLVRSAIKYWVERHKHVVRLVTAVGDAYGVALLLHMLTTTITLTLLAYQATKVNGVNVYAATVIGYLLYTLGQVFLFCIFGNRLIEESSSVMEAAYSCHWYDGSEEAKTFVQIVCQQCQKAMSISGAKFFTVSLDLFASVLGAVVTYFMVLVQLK
As to the kind of experiment: Isothermal titration calorimetry. The data set is classed as binding. In short, it runs like this: (§2)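 A. bakeri Orco was expressed from baculovirus in HEK293S GnTi− cells, StrepTactin-purified and tag-cleaved in HBS/0.05% digitonin. It was used alone or complexed with Fab (1.5-fold molar excess) at ~10 μM monomer. VUAA1 (0.5 mM in the same buffer, 0.5% DMSO matched) was injected at 25 °C: 0.4 μL, then 19 × 2 μL, 150 s apart. A single-site fit (n fixed at 1, first injection excluded) gave Kd, ΔH and ΔQdil; three independent purifications.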
A general note: In ITC the heat of successive injections is recorded.

In data set [3] the target is T3, Orco-Fab complex (Apocrypta bakeri, UniProt B0FAQ4).
T3 sequence (B0FAQ4 2-474): T2 sequence (B0FAQ4 2-474)
Kind of data set: Isothermal titration calorimetry. Format: binding. In short, it runs like this:
as §2

In data set [4] the target is T4, Orco S458A (Apocrypta bakeri, UniProt B0FAQ4, S458A).
T4 sequence (B0FAQ4 1-474 S458A): T1 sequence (B0FAQ4 1-474 T465A) with S458A, A465T
Kind of data set: Cell-based GCaMP assay, mutant Orco homomer. Further details: species or system A. bakeri. The settings on record: mutation of Ser458 to alanine. In short, it runs like this:
as §1

In data set [5] the target is T5, Orco V469A (Apocrypta bakeri, UniProt B0FAQ4, V469A).
T5 sequence (B0FAQ4 1-474 V469A): T1 sequence (B0FAQ4 1-474 T465A) with A465T, V469A
As to the kind of experiment: Cell-based GCaMP assay, mutant Orco homomer. Further details: species or system A. bakeri. The settings on record: mutation of Val469 to alanine. The procedure, abridged: as §1

The target of data set [6] is T6, Orco L473A (Apocrypta bakeri, UniProt B0FAQ4, L473A).
T6 sequence (B0FAQ4 1-474 L473A): T1 sequence (B0FAQ4 1-474 T465A) with A465T, L473A
Kind of data set: Cell-based GCaMP assay, mutant Orco homomer. The arrangement: species or system A. bakeri. The note with it: mutation of Leu473 to alanine. In short, it runs like this:
as §1

In data set [7] the target is T2, Orco. As to the kind of experiment: Whole-cell voltage-clamp VUAA1 dose-response, HEK293 cell expressing Orco. The data set is classed as cell-based. The procedure, abridged:
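Whole-cell recording used Flp-In T-Rex 293 cells stably expressing GFP-tagged wild-type Orco, held at −80 mV. Bath: 135 mM NaCl, 5 mM KCl, 2 mM CaCl2, 2 mM MgCl2, 10 mM glucose, HEPES pH 7.3. Pipette: 150 mM KCl, 10 mM NaCl, 1 mM EDTA, HEPES pH 7.45. VUAA1 was diluted in bath solution and locally perfused. Current was normalised to the current at the highest concentration and Hill-fitted; four cells, mean ± s.d. Outside-out patches were held at −140 mV.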

Data set [8] deals with the molecule itself. Kind of data set: cryo-EM structure.
Setting [9] is: ITC 25 °C, fitted parameter, mean ± s.d.
Setting [10] is: ITC 25 °C, single-site model, mean ± s.d.

Data on 2 molecules can be found in paper PMC6129982 (Nature, 2018).

Where a chain is given by its changes, count along the chain named.

As to `CCc1ccc(NC(=O)CSc2nnc(-c3cccnc3)n2CC)cc1` [VUAA1], the “VUAA1 responses in Orco homomers versus wild-type” value in data set [1] and in data set [4] was “strongly attenuated” throughout. Moreover, the Kd (in general, the constant that tells how readily two partners part at equilibrium) in data set [2] came out at 13 ± 1 µM; in data set [3], 18 ± 2 µM. Also, the “heat associated with sample dilution (ΔQdil)” value in data set [2] (setting [9]) was -1.0 ± 0.1 kcal/mol; in data set [3] (setting [9]) it was -1.0 ± 0.2 kcal/mol. The “enthalpy of binding (ΔH)” value in data set [2] (setting [10]) is -8.3 ± 0.6 kcal/mol; in data set [3] (setting [10]) it was -9.7 ± 0.4 kcal/mol. Besides, the “binding affinity of Orco-Fab complex for VUAA1 versus Orco” value in data set [3] (ITC) is reported as “retained its binding affinity”. Also, the “enhancement of apparent sensitivity of Orco homomers versus wild-type” value in data set [5] and in data set [6] was 10 fold in each case. In addition, the response in data set [7] was half-maximal at 64 ± 7 µM (EC50). Further, the channel activation entry in data set [7] (Orco expressed independently, whole-cell and outside-out patch recording) is given as “activated”. In data set [7] (whole-cell current, Hill fit, four independent cells, mean ± s.d.), this molecule showed a Hill coefficient n of 3.5 ± 0.5.

B1: Apocrypta bakeri Orco, purified (residues Lys2-Lys474, Strep-GFP tag cleaved) (receptor, UniProt B0FAQ4 2-474, looked up)
chain: T2 sequence (B0FAQ4 2-474)
Turning to B1, the stoichiometry N (as a rule, a count of units in the complex or per binding partner) in data set [8] turned out to be 4.
